Measurements published in ChEMBL document CHEMBL4257483, “Design, synthesis and bioactivities of phenithionate analogues or derivatives for anti-schistosomiasis” (Medchemcomm, 2018).
≈ marks a conversion by molar mass, not a printed value. Calls of active or inactive are those of the source. The calls are words filed in the database; no cut-off is given here.

Tests used:
[1] = test system: Schistosoma japonicum; experiment: Antischistosomal activity against Schistosoma japonicum infected in mouse at 25 mg/kg/day, po treated for 5 days measured after day 2 post last dose by ELISA; type: functional, organism-based
In short: (§1)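 Male mice (20–22 g) infected via abdominal skin with 120–140 S. japonicum cercariae. From day 35 post-infection, dosed orally once daily for 5 days. Venous blood then clotted and centrifuged 15 min at 3500 rpm. Serum tested by triple dot ELISA and scored by spot colour: brown +++, yellow ++, slight yellow +, colourless –. DMSO blank.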

[2] = test system: Schistosoma japonicum; experiment: Antischistosomal activity against Schistosoma japonicum infected in mouse at 25 mg/kg/day, po treated for 5 days measured after day 1 post last dose by ELISA; type: functional, organism-based; in short: as §1
[3] = test system: Schistosoma japonicum; experiment: Antischistosomal activity against Schistosoma japonicum infected in mouse at 25 mg/kg/day, po treated for 5 days measured after day 4 post last dose by ELISA; type: functional, organism-based; in short: as §1
[4] = test system: Schistosoma japonicum; experiment: Antischistosomal activity against Schistosoma japonicum infected in mouse at 25 mg/kg/day, po treated for 5 days measured after day 3 post last dose by ELISA; type: functional, organism-based; in short: as §1
[5] = test system: Schistosoma japonicum; experiment: Antischistosomal activity against Schistosoma japonicum infected in mouse at 50 mg/kg/day, po treated for 5 days measured after day 1 post last dose by ELISA; type: functional, organism-based; in short: as §1
[6] = test system: Schistosoma japonicum; experiment: Antischistosomal activity against Schistosoma japonicum infected in mouse at 25 mg/kg/day, po treated for 5 days measured after day 9 post last dose by ELISA; type: functional, organism-based; in short: as §1
[7] = test system: Schistosoma japonicum; experiment: Antischistosomal activity against Schistosoma japonicum larva derived from infected mouse assessed as reduction in larva viability after 72 hrs; type: functional, organism-based
In short: (§2)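 Worms perfused with cold heparinised HBSS from mice infected percutaneously with S. japonicum cercariae: larvae at 15 days post-infection (260–280 cercariae), adults at 35 days (120–140 cercariae). Five male and female worms per well in 10% calf serum RPMI 1640 with penicillin, streptomycin and amphotericin B. Preincubated 4 h at 37 °C, 5% CO2, then compounds added and viability recorded over 72 h. IC50 taken at 50% survival. DMSO blank.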

[8] = test system: Schistosoma japonicum; experiment: Antischistosomal activity against Schistosoma japonicum infected in mouse at 25 mg/kg/day, po treated for 5 days measured after day 5 post last dose by ELISA; type: functional, organism-based; in short: as §1
[9] = test system: Schistosoma japonicum; experiment: Antischistosomal activity against Schistosoma japonicum imago derived from infected mouse assessed as reduction in imago viability after 72 hrs; type: functional, organism-based; in short: as §2
[10] = test system: Schistosoma japonicum; experiment: Antischistosomal activity against Schistosoma japonicum infected in mouse at 25 mg/kg/day, po treated for 5 days measured after day 8 post last dose by ELISA; type: functional, organism-based; in short: as §1
[11] = test system: Schistosoma japonicum; experiment: Antischistosomal activity against Schistosoma japonicum infected in mouse at 25 mg/kg/day, po treated for 5 days measured after day 6 post last dose by ELISA; type: functional, organism-based; in short: as §1
[12] = Acute toxicity in po dosed mouse infected with Schistosoma japonicum treated for 5 days; type: organism-based; settings: in vivo
[13] = test system: Schistosoma japonicum; experiment: Antischistosomal activity against Schistosoma japonicum infected in mouse at 25 mg/kg/day, po treated for 5 days measured after day 7 post last dose by ELISA; type: functional, organism-based; in short: as §1
[14] = Lipid/water partition coefficient, log P of the compound; type: physicochemical
[15] = Dissociation constant, pKa of the compound; type: physicochemical
[16] = test system: Schistosoma japonicum; experiment: Antischistosomal activity against Schistosoma japonicum infected in mouse at 50 mg/kg/day, po treated for 5 days measured after day 7 post last dose by ELISA; type: functional, organism-based; in short: as §1
[17] = test system: Schistosoma japonicum; experiment: Antischistosomal activity against Schistosoma japonicum infected in mouse at 50 mg/kg/day, po treated for 5 days measured after day 8 post last dose by ELISA; type: functional, organism-based; in short: as §1
[18] = test system: Schistosoma japonicum; experiment: Antischistosomal activity against Schistosoma japonicum infected in mouse at 50 mg/kg/day, po treated for 5 days measured after day 5 post last dose by ELISA; type: functional, organism-based; in short: as §1
[19] = test system: Schistosoma japonicum; experiment: Antischistosomal activity against Schistosoma japonicum infected in mouse at 50 mg/kg/day, po treated for 5 days measured after day 2 post last dose by ELISA; type: functional, organism-based; in short: as §1
[20] = test system: Schistosoma haematobium; experiment: Antischistosomal activity against Schistosoma haematobium imago derived from infected mouse at 20 ug/ml after 72 hrs; type: functional, organism-based
[21] = test system: Schistosoma japonicum; experiment: Antischistosomal activity against Schistosoma japonicum infected in mouse at 50 mg/kg/day, po treated for 5 days measured after day 4 post last dose by ELISA; type: functional, organism-based; in short: as §1
[22] = test system: Schistosoma japonicum; experiment: Antischistosomal activity against Schistosoma japonicum infected in mouse at 50 mg/kg/day, po treated for 5 days measured after day 6 post last dose by ELISA; type: functional, organism-based; in short: as §1
[23] = test system: Schistosoma japonicum; experiment: Antischistosomal activity against Schistosoma japonicum infected in mouse at 50 mg/kg/day, po treated for 5 days measured after day 3 post last dose by ELISA; type: functional, organism-based; in short: as §1
[24] = test system: Schistosoma mansoni; experiment: Antischistosomal activity against Schistosoma mansoni imago derived from infected mouse at 20 ug/ml after 72 hrs; type: functional, organism-based
[25] = test system: Schistosoma japonicum; experiment: Antischistosomal activity against Schistosoma japonicum infected in mouse at 50 mg/kg/day, po treated for 5 days measured after day 9 post last dose by ELISA; type: functional, organism-based; in short: as §1
[26] = test system: Schistosoma japonicum; experiment: Antischistosomal activity against Schistosoma japonicum imago derived from infected mouse at 20 ug/ml after 72 hrs; type: functional, organism-based; in short: as §2

O=[N+]([O-])c1ccc(Nc2ccc(NC(=S)Oc3ccccc3)cc2)cc1
Activity [1]: Active
Activity [2]: Active
Activity [3]: Active
Activity [4]: Active
Activity [5]: Active
Activity [6]: Active
IC50 [7]: 6.53 µg/mL (≈ 17.9 µM)
Activity [8]: Active
IC50 [9]: 8.21 µg/mL (≈ 22.5 µM)
Activity [10]: Active
Activity [11]: Active
LD50 at 120 h [12]: 310 mg/kg
Activity [13]: Active

O=[N+]([O-])c1ccc(Sc2ccc(NC(=S)Oc3ccc(O)cc3)cc2)cc1
IC50 [7]: 15.7 µg/mL (≈ 39.3 µM)
IC50 [9]: 30.5 µg/mL (≈ 76.6 µM)
logP [14]: 5.25
pKa [15]: 9.21

CC(=O)Nc1ccc(OC(=S)Nc2ccc(Sc3ccc(C(F)(F)F)cc3)cc2)cc1
IC50 [7]: 19 µg/mL (≈ 41.1 µM)
IC50 [9]: 33.7 µg/mL (≈ 72.8 µM)
logP [14]: 5.96
pKa [15]: 9.02

Oc1ccc(OC(=S)Nc2ccc(Oc3ccc(C(F)(F)F)cc3)cc2)cc1
Activity [1]: Active
Activity [2]: Active
Activity [3]: Active
Activity [16]: inactive
Activity [4]: Active
Activity [5]: Active
Activity [17]: inactive
Activity [6]: inactive
Activity [18]: inactive
IC50 [7]: 5.21 µg/mL (≈ 12.9 µM)
Activity [19]: Active
Activity [8]: Active
IC50 [9]: 6.35 µg/mL (≈ 15.7 µM)
logP [14]: 6.11
Activity [10]: inactive
Activity [20]: inactive
Activity [11]: inactive
LD50 at 120 h [12]: > 500 mg/kg
Activity [21]: inactive
Activity [22]: inactive
Activity [23]: Active
pKa [15]: 9.23
Activity [24]: inactive
Activity [25]: inactive
Activity [13]: inactive
Activity [26]: Active

CC(=O)Nc1ccc(OC(=S)Nc2ccc(Oc3ccc(C(F)(F)F)cc3)cc2)cc1
IC50 [7]: 10.4 µg/mL (≈ 23.2 µM)
IC50 [9]: 17.3 µg/mL (≈ 38.7 µM)
logP [14]: 5.41
pKa [15]: 9.03

O=C(C1CCCCC1)N1CC(=O)N2CCc3ccccc3C2C1 (stereo not given) [PRAZIQUANTEL]
Activity [1]: Active
Activity [2]: Active
Activity [3]: Active
Activity [16]: inactive
Activity [4]: Active
Activity [5]: Active
Activity [17]: inactive
Activity [6]: inactive
Activity [18]: Active
IC50 [7]: 6.33 µg/mL (≈ 20.3 µM)
Activity [19]: Active
Activity [8]: Active
IC50 [9]: 7.98 µg/mL (≈ 25.5 µM)
Activity [10]: inactive
Activity [11]: Active
LD50 at 120 h [12]: > 500 mg/kg
Activity [21]: Active
Activity [22]: Active
Activity [23]: Active
Activity [25]: inactive
Activity [13]: inactive

Oc1ccc(OC(=S)Nc2ccc(Sc3ccc(C(Cl)(Cl)Cl)cc3)cc2)cc1
IC50 [7]: 21.1 µg/mL (≈ 44.8 µM)
IC50 [9]: 37.3 µg/mL (≈ 79.2 µM)
logP [14]: 7.43
pKa [15]: 9.22

Oc1ccc(OC(=S)Nc2ccc(Nc3ccc(C(Cl)(Cl)Cl)cc3)cc2)cc1
Activity [1]: Active
Activity [2]: Active
Activity [3]: Active
Activity [4]: Active
Activity [5]: inactive
Activity [6]: Active
IC50 [7]: 7.35 µg/mL (≈ 16.2 µM)
IC50 [9]: 12.4 µg/mL (≈ 27.3 µM)
logP [14]: 6.79
Activity [10]: Active
Activity [20]: inactive
Activity [11]: Active
LD50 at 120 h [12]: > 500 mg/kg
pKa [15]: 9.23
Activity [24]: inactive
Activity [13]: Active
Activity [26]: Active

Oc1ccc(OC(=S)Nc2ccc(Sc3ccc(C(F)(F)F)cc3)cc2)cc1
IC50 [7]: 16.6 µg/mL (≈ 39.3 µM)
IC50 [9]: 31.9 µg/mL (≈ 75.6 µM)
logP [14]: 6.66
pKa [15]: 9.22

CC(=O)Nc1ccc(OC(=S)Nc2ccc(Nc3ccc(C(Cl)(Cl)Cl)cc3)cc2)cc1
IC50 [7]: 11.6 µg/mL (≈ 23.4 µM)
IC50 [9]: 20.1 µg/mL (≈ 40.6 µM)
logP [14]: 6.07
pKa [15]: 9.01

CC(=O)Nc1ccc(OC(=S)Nc2ccc(Oc3ccc([N+](=O)[O-])cc3)cc2)cc1
IC50 [7]: 8.24 µg/mL (≈ 19.5 µM)
IC50 [9]: 14.1 µg/mL (≈ 33.3 µM)
logP [14]: 4.81
pKa [15]: 9.04

CC(=O)Nc1ccc(OC(=S)Nc2ccc(Nc3ccc(C(F)(F)F)cc3)cc2)cc1
IC50 [7]: 11.2 µg/mL (≈ 25.1 µM)
IC50 [9]: 20 µg/mL (≈ 44.9 µM)
logP [14]: 5.32
pKa [15]: 9.05

CC(=O)Nc1ccc(OC(=S)Nc2ccc(Nc3ccc([N+](=O)[O-])cc3)cc2)cc1
IC50 [7]: 8.22 µg/mL (≈ 19.5 µM)
IC50 [9]: 15.2 µg/mL (≈ 36 µM)
logP [14]: 4.32
pKa [15]: 9.04

CC(=O)Nc1ccc(OC(=S)Nc2ccc(Oc3ccc(C(Cl)(Cl)Cl)cc3)cc2)cc1
IC50 [7]: 10.2 µg/mL (≈ 20.6 µM)
IC50 [9]: 18.3 µg/mL (≈ 36.9 µM)
logP [14]: 6.16
pKa [15]: 9.02

Oc1ccc(OC(=S)Nc2ccc(Oc3ccc(C(Cl)(Cl)Cl)cc3)cc2)cc1
Activity [1]: Active
Activity [2]: Active
Activity [3]: Active
Activity [16]: Active
Activity [4]: Active
Activity [5]: Active
Activity [17]: Active
Activity [6]: inactive
IC50 [7]: 7.98 µg/mL (≈ 17.5 µM)
Activity [19]: Active
Activity [8]: Active
IC50 [9]: 13.5 µg/mL (≈ 29.8 µM)
logP [14]: 6.84
Activity [10]: inactive
Activity [20]: inactive
Activity [11]: Active
LD50 at 120 h [12]: > 500 mg/kg
Activity [21]: Active
Activity [22]: Active
Activity [23]: Active
pKa [15]: 9.24
Activity [24]: inactive
Activity [25]: Active
Activity [13]: inactive
Activity [26]: Active

CC(=O)Nc1ccc(OC(=S)Nc2ccc(Sc3ccc([N+](=O)[O-])cc3)cc2)cc1
IC50 [7]: 16.7 µg/mL (≈ 37.9 µM)
IC50 [9]: 31.2 µg/mL (≈ 71 µM)
logP [14]: 5.06
pKa [15]: 8.99

CC(=O)Nc1ccc(OC(=S)Nc2ccc(Sc3ccc(C(Cl)(Cl)Cl)cc3)cc2)cc1
IC50 [7]: 23.5 µg/mL (≈ 46 µM)
IC50 [9]: 40.4 µg/mL (≈ 78.9 µM)
logP [14]: 6.71
pKa [15]: 9.01
